# Rows were chosen to be rich in hits. Some 1.9% of all compounds tested hit in one or more screens of this group.
# LANA-H2B inh: blocks KSHV LANA binding to histone H2A/H2B | actives 0.6% (n = 320,000) | cell-free LANA-H2A/H2B peptide, fluorescence polarization | AID 2629 | inhibition, % (concentration not given with the values) | Q9QR71; in the data active means inhibition mostly above about 10%, no sharp cut-off; inactive means mostly below about 6.7%
# HDAC3 inh: blocks human histone deacetylase 3; recombinant HDAC3, fluorogenic peptide/trypsin coupled, fluorescence; inhibition, % at 8.3 µM; actives 0.15% (n = 320,000); AID 2718; in the data active means inhibition above about 26%, passing the limit was not always enough; inconclusive means no clear call, values can overlap the other calls
# Target sequence (O15379 whole entry, looked up): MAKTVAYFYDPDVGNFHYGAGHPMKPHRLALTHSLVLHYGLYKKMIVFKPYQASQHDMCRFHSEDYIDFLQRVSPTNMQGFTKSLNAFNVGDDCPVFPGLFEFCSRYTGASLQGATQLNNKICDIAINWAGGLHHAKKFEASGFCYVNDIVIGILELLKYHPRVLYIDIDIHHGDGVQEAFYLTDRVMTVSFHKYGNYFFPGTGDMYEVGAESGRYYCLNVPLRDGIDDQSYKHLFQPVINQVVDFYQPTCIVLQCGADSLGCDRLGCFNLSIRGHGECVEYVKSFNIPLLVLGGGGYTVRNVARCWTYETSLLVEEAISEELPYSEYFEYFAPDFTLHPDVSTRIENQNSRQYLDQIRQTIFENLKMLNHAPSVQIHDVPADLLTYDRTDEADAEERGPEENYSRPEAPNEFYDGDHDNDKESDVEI
# Runt-CBFb FRET: inhibitors of human RUNX1 Runt domain binding to CBFb; Q01196+Q13951; Cerulean-Runt/Venus-CBFb FRET ratio 530/480, 1 h; inhibition, % at 20 µM; actives 0.46% (n = 220,000);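 active means inhibition over about 50% at 20 µM in the single-dose screen, limit read from the data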;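 further: 0% = DMSO wells and 100% = excess unlabeled CBFb competitor control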
#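 Schedule: protein complex preformed 1 h, compound exposure 1 h, room temperature, dark; test system: Cerulean-labeled Runt domain protein; amount: 100 nM per protein; buffer or medium: Tris 50 mM pH 7.5, KCl, K2SO4, 0.01% BSA; read-out: loss of energy transfer signal; detection: FRET fluorescence; controls: 5 µM unlabeled CBFb as full-inhibition high control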
# RanGTP-Impb inh: disruptors of Ran-importin-beta complex formation – biochemical, FRET, CFP-Ran, YFP-importin-beta, homogeneous, primary screen; inhibition, % (concentration not given with the values); cell-free CFP-Ran/YFP-importin-beta FRET ratio; AID 2216; actives 1.1% (n = 300,000);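 active means more than half of the replicate wells show a fall in the fluorescence ratio signal beyond about 16%, limit read from the data, passing the limit was not always enough; inconclusive means exactly half of the replicate wells pass the set limit; inactive means fewer than half of replicates pass the limit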;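 further: 0% = DMSO wells and 100% = Ran loaded with GDP instead of GTP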
# Runt-SMMHC FRET: blocks binding of human RUNX1 Runt domain to CBFb-SMMHC | actives 0.74% (n = 220,000) | AID 1434 | Q01196+Q13951 | Cerulean-Runt/Venus-CBFb-SMMHC FRET ratio 530/480, 1 h | inhibition, % at 20 µM;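 active means mean inhibition across duplicate retests at 20 µM reaching about 50%, limit read from the data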;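 further: 0% = DMSO wells and 100% = wells with excess untagged CBFb-SMMHC; inhibitors lower the FRET ratio by blocking Runt binding to CBFb-SMMHC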
# CaV13 ICDI inh: Disruptors of the CACNA1D IQ motif to Ca2+-dependent inactivation inhibitor domain association, primary screening, Förster resonance energy transfer in intact living …. HEK cells, CFP/YFP FRET ICDI-IQ, plate reader, 10 min; percent FRET-ratio fall versus neutral wells. inhibition, % at 12.3 µM. actives 0.098% (n = 340,000). AID 743397;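 active means mean replicate inhibition of at least 30% and at least 1% of replicates passing that level; inconclusive means only one of the two criteria is met; inactive means neither criterion is met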;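 further: 0% = median of the neutral control wells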
# Numbers without * were called inactive; ? = inconclusive; nt = not tested or not shown; + = active, no number; ! = not active in a repeat.
SMILES,LANA-H2B inh,HDAC3 inh,Runt-CBFb FRET,RanGTP-Impb inh,Runt-SMMHC FRET,CaV13 ICDI inh
Cc1ccc(S(=O)(=O)c2cc3ccccc3oc2=O)cc1,1,2,-6,?,-26,-5
CC1(c2ccccc2)NC(=O)N(CC(=O)N2CCN(S(=O)(=O)c3ccccc3[N+](=O)[O-])CC2)C1=O (stereo not given),0,5,nt,-5,nt,-6
Cc1ccc(/C=C/C(=O)Nc2ccc(S(=O)(=O)Nc3cc(C)nc(C)n3)cc2)cc1,5,1,nt,-1,nt,-6
CCCc1c(C(=O)NNc2ccccc2OC)cnn1-c1ccccc1,18*,1,1,?,-4,-15
N=c1c(S(=O)(=O)c2ccccc2)cc2c(=O)n3ccccc3nc2n1Cc1ccco1,-2,-61,12,85*,nt,nt
Cc1cccc2cc3c(NC(=O)c4ccccn4)nn(C)c3nc12,-1,-5,57*,35*,86,nt
COc1cc(C2C3=C(CC(C)(C)CC3=O)N(C)C3=C2C(=O)CC(C)(C)C3)ccc1O,7,-10,nt,11,nt,5
O=C(O)CNC(=O)C1CCCN1C(=O)CNC(=O)OCc1ccccc1 (stereo not given),-3,2,nt,0,nt,-20
Cc1cc(C)nc(-n2ncc(C#N)c2N)n1,11*,-4,0,2,2,-14
Cc1ccc(O)c(-c2cc(C(=O)Nc3ccc(S(=O)(=O)Nc4nccc(C)n4)cc3)[nH]n2)c1,78*,1,-2,1,-2,-7
CCCCn1c2ccccc2c2nnc(SCCN3CCCCC3)nc21,nt,nt,nt,-2,nt,-3
Cc1cc(/C=C2\SC(=O)N(C)C2=O)c(C)n1-c1ccc(S(N)(=O)=O)cc1,-1,8,nt,-3,nt,-2
O=C(NCCc1ccccc1)c1cnc2n(c1=O)CCS2,13*,?,-1,1,3,3
COc1ccc([C@H]2[C@H](C(=O)OC(C)(C)C)N3N=Cc4ccccc4C3C23C(=O)c2ccccc2C3=O)c(OC)c1 (stereo not given in full),nt,nt,4,-3,6,-7
O=C(NCCOc1ccccc1)c1ccc2n[nH]nc2c1,1,1,nt,nt,nt,-3
FC(F)(F)c1cc(C(F)(F)F)c2ccc(N3CCOCC3)nc2n1,1,4,nt,3,nt,-3
COc1cc(NS(=O)(=O)c2ccc(NS(=O)(=O)c3ccc(NC(C)=O)cc3)cc2)nc(OC)n1,0,1,nt,0,nt,-4
COc1cc(C(=O)Nc2nnc(CC(=O)N3CCOCC3)s2)cc(OC)c1OC,17*,-5,0,5,-2,-5
Cc1ccc(CCNC(=O)c2ccc3nc4ccc(Cl)cc4c(=O)n3c2)cc1,-1,1,nt,?,nt,-20
Cn1c(=O)nc2n(Cc3ccccc3)c3cccc(Cl)c3cc-2c1=O,0,-6,95*,64*,60*,-7
O=C1c2cccc3c(N4CCCCC4)ccc(c23)C(=O)N1c1ccccn1,32*,-4,-300,-158,-461,-10
O=C(O)c1ccccc1-c1c2cc(I)c(=O)c(I)c-2oc2c(I)c(O)c(I)cc12,-90,10,nt,nt,nt,-4
COc1ccc(-c2nc3cnccn3c2NCc2ccccc2)cc1SC1CCCCC1,-5,29*,nt,?,nt,nt
CCc1ccc(NC(=O)COC(=O)C2(c3ccc(Cl)cc3)CCCC2)cc1,-5,0,0,3,2,-5
O=C(CCC1CCCC1)NNC(=O)c1ccc(F)cc1,50*,-5,nt,nt,nt,-20
SMILES,LANA-H2B inh,HDAC3 inh,Runt-CBFb FRET,RanGTP-Impb inh,Runt-SMMHC FRET,CaV13 ICDI inh
O=C(Nc1ccc2nc(-c3cccs3)c(-c3cccs3)nc2c1)NC1CC1,-3,3,-13,121*,-73,-1
N#CC1(C#N)CC(C=O)=C(N)C1(C#N)CC(=O)c1ccc(F)cc1 (stereo not given),0,-5,21,33*,51*,-3
CCCCCCN1C=C/C(=C\C=C(C#N)C#N)c2ccccc21,-1,0,-4,-1,-6,-15
CN/C(=C/[N+](=O)[O-])NCCSCc1ccc(CN(C)C)o1,16*!,2,-3,-5,-2,-5
O=C(CN1CCN(S(=O)(=O)N2CCCCC2)CC1)Nc1cc(Cl)cc(Cl)c1,8,2,nt,-2,nt,-5
CCN(CC)c1ccc2c(C)c(-c3ccc(N)cc3)c(=O)oc2c1,-4,-18,48,136*,64*,nt
Cc1ccc(NC(=S)N2CCN(Cc3ccccc3)CC2)cc1,-2,-2,-2,0,2,0
CC(C)CC(NC(=O)c1cccc(Cl)c1)C(=O)O (stereo not given),-6.2*,-2,0,1,2,-5
Cc1c(OCC(=O)OC(C)(C)C)ccc2c3c(c(=O)oc12)CCC3,1,0,-7,5,1,-2
CCOC(=O)C(Cc1ccccc1)NC(=O)CCc1nnc2ccc(N3CCCCC3)nn12 (stereo not given),1,-16,nt,-2,nt,-13
O=c1[nH]c2cc3c(cc2cc1CN(CCc1ccccc1)Cc1nnnn1CC1CCCO1)OCO3 (stereo not given),-5,-5,-92,-75,62*,-8
CCCCCCN1C=CC(=C/C=C(\C#N)C(=O)OCC)C=C1,-11,-3,-53,?,-113,-9
Cc1cccc(C(=O)n2cnnc2N)c1,-2,44*,-1,-3,-2,-19
O=C(NC(=S)Nc1ccccc1F)c1ccc(Br)o1,-4,1,1,6,0,-5
Cc1cc(C)c2c(n1)nn1c(NCCN3CCOCC3)cc(C)nc21,2,-119,7,35*,38,-3
Cc1[nH]c2ccccc2c1/C=C/c1nc2ccccc2c(=O)n1-c1ccc([N+](=O)[O-])cc1,-4,3,-41,38*,-128,-3
N#CCC(=O)N/N=C/c1ccc(N2N=C(c3ccccc3)CC2c2ccccc2)cc1 (stereo not given),1,-4,nt,99*,nt,-15
CCOc1ccc(NC(=O)CCN2C(=O)CSc3ccccc32)cc1,-361,1,nt,nt,nt,-5
Cc1cc(=O)oc(C)c1C(=O)Nc1ccc2ncccc2c1,8,0,-22,-1,59*,-8
OC(CNCCNc1ncccc1C(F)(F)F)Cn1ccc2ccccc21 (stereo not given),-6,0,0,0,-3,-8
O=C(CCC(=O)N1CCOCC1)NCc1cccc(C(F)(F)F)c1,22*,3,nt,nt,nt,-2
Cc1ccc(CN2C(=O)CCC2C(=O)NCc2cccnc2)cc1 (stereo not given),18*,-2,1,1,1,-5
CCC(C(=O)N1CCc2cc(OC)c(OC)cc2C1)c1ccccc1 (stereo not given),5,-6,1,1,1,-6
O=C(Nc1ccc2c(c1)OCCO2)c1ccc(NC(=O)C2CCCO2)cc1 (stereo not given),2,8,-1,-3,-1,93*
O=C(Cc1ccc(S(=O)(=O)N2CCOCC2)s1)Nc1cc(Cl)ccc1Cl,+,4,nt,nt,nt,-2
COC(=O)[C@]1(CC(C)C)N[C@H](c2ccc(-c3cccc(Cl)c3)cc2)[C@@H]2C(=O)N(C)C(=O)[C@@H]21,3,-6,nt,0,nt,-10
